{
  "source": "paper PMC11384490",
  "about": "(Translational Lung Cancer Research, 2024)",
  "key": {"[1]": {"experiment": "NIRF imaging and biodistribution in NSCLC subcutaneous tumor mouse model", "format": "in vivo, BALB/c nude mice", "details": "mouse, in vivo, iv, 10 nmol", "method_in_brief": "(§1)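 A549 cells in 100 µL PBS were injected subcutaneously into the left armpit of isoflurane-anaesthetised BALB/c nude mice, and tumours were sized by caliper (V=a2bπ/2). At about 100 mm3, mice (n=3) got the test compound (10 nmol) by tail vein. IVIS imaging ran from 1 h to several days, and tumour-to-background ratio was calculated. At 96 h, organs were excised, imaged, and organ-to-muscle fluorescence ratios averaged over 3 mice.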"}, "[2]": {"system": "A549 subcutaneous tumors", "experiment": "NIRF imaging and biodistribution in NSCLC subcutaneous tumor mouse model", "format": "in vivo, BALB/c nude mice", "method_in_brief": "as §1"}, "[3]": {"system": "orthotopic LLC pulmonary xenografts", "experiment": "Orthotopic pulmonary LLC tumor imaging and boundary analysis", "format": "in vivo, C57BL/6 mice"}, "[4]": {"system": "4T1 lung metastatic nodules", "experiment": "Imaging of experimental lung metastasis model", "format": "in vivo, Balb/c mouse", "details": "iRGD-ZW800 10 nmol, 4 h vs ICG 100 nmol, 24 h; result in words", "method_in_brief": "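Balb/c mice received 4T1 cells by tail vein and were observed weekly. After four weeks, the test compound (10 nmol) was given by tail vein. The chest was opened 4 h later and the lungs were imaged with an intraoperative NIRF imager. Control mice got ICG (100 nmol) and were imaged the same way after 24 h.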"}, "[5]": {"experiment": "Water solubility", "format": "physicochemical", "details": "result in words"}},
  "data": [
    {"smiles": "CC1(C)C(/C=C/C2=C(Oc3ccc(CCC(=O)N[C@H]4CSSC[C@@H](C(=O)O)NC(=O)[C@H](CC(=O)O)NC(=O)[C@@H]5CCCN5C(=O)CNC(=O)[C@H](CCCCN)NC(=O)[C@H](CC(=O)O)NC(=O)CNC(=O)[C@H](CCCNC(=N)N)NC4=O)cc3)C(=C/C=C3/N(CCC[N+](C)(C)C)c4ccc(S(=O)(=O)O)cc4C3(C)C)/CCC2)=[N+](CCC[N+](C)(C)C)c2ccc(S(=O)(=O)O)cc21", "note": "[iRGD-ZW800]", "values": [
      {"measurement": "tissue to tissue ratio at 96 h", "setting": "[1]", "value": 16.6},
      {"measurement": "peak tumor-to-background ratio (TBRmax)", "setting": "[2]; 10 nmol per animal via tail vein, peak 96 h after injection, IVIS imaging, n=3", "value": "4.3±1.04"},
      {"measurement": "Fluorescence intensity ratio Sp/M (spleen/muscle)", "setting": "[2]; ex vivo organs, 96 h after 10 nmol i.v., AVG of 3 mice, SD 0.19", "value": 0.85},
      {"measurement": "Fluorescence intensity ratio In/M (intestine/muscle)", "setting": "[2]; ex vivo organs, 96 h after 10 nmol i.v., AVG of 3 mice, SD 0.58", "value": 1.43},
      {"measurement": "Fluorescence intensity ratio H/M (heart/muscle)", "setting": "[2]; ex vivo organs, 96 h after 10 nmol i.v., AVG of 3 mice, SD 0.60", "value": 1.50},
      {"measurement": "Fluorescence intensity ratio Ki/M (kidney/muscle)", "setting": "[2]; ex vivo organs, 96 h after 10 nmol i.v., AVG of 3 mice, SD 1.64", "value": 4.57},
      {"measurement": "Fluorescence intensity ratio St/M (stomach/muscle)", "setting": "[2]; ex vivo organs, 96 h after 10 nmol i.v., AVG of 3 mice, SD 1.85", "value": 3.67},
      {"measurement": "Fluorescence intensity ratio Li/M (liver/muscle)", "setting": "[2]; ex vivo organs, 96 h after 10 nmol i.v., AVG of 3 mice, SD 2.55", "value": 5.28},
      {"measurement": "Fluorescence intensity ratio L/M (lung/muscle)", "setting": "[2]; ex vivo organs, 96 h after 10 nmol i.v., AVG of 3 mice, SD 2.67", "value": 5.01},
      {"measurement": "Fluorescence intensity ratio C/M (colon/muscle)", "setting": "[2]; ex vivo organs, 96 h after 10 nmol i.v., AVG of 3 mice, SD 3.74", "value": 6.80},
      {"measurement": "imaging window", "setting": "[2]; in vivo, 10 nmol tail vein, imaged periodically over 6 days", "value": "≥ 6", "unit": "days"},
      {"measurement": "ratio of tumor to lung fluorescence intensity", "setting": "[3]; 10 nmol tail vein, 24 h, FLI-10B imaging, ImageJ, standard deviation 0.18", "value": 2.2},
      {"measurement": "tumor background ratios", "setting": "[3]; lung tumor imaging in C57BL/6J mice, all ratios", "value": "greater than 1.5"},
      {"measurement": "detection of metastatic lung nodules compared with ICG", "setting": "[4]", "value": "superior ability to detect more nodules"},
      {"measurement": "water solubility", "setting": "[5]", "value": "good water solubility"},
      {"measurement": "water solubility", "setting": "[5]; listed as iRGD fluorescent tracer", "value": "highly soluble in water"}
    ]}
  ]
}
